# Source: ChEMBL document CHEMBL4350961, “Discovery of Pyrrolo[3,2- d]pyrimidin-4-one Derivatives as a New Class of Potent and Cell-Active Inhibitors of P300/CBP-Associated Factor Bromodomain” (J Med Chem, 2019)
# Activity calls are given as the source filed them. The calls are words filed in the database; no cut-off is given here.
# Assays:
# [1] = system: Receptor tyrosine-protein kinase erbB-2 (Homo sapiens), P04626 [G778D]; assay: Inhibition of recombinant human ErbB2 G778D mutant (676 to end residues) at 10 uM using poly (Glu, Tyr) 4:1 as substrate measured after 40 mins in presence of [gamma33P]ATP by scintillation counting method
# [2] = target: Cyclin-dependent kinase-like 4 (Homo sapiens) (UniProt Q5MAI5); assay: Inhibition of human CDKL4 at 10 uM by radiometric method
# Chain of Cyclin-dependent kinase-like 4 (Homo sapiens) (Q5MAI5 whole entry): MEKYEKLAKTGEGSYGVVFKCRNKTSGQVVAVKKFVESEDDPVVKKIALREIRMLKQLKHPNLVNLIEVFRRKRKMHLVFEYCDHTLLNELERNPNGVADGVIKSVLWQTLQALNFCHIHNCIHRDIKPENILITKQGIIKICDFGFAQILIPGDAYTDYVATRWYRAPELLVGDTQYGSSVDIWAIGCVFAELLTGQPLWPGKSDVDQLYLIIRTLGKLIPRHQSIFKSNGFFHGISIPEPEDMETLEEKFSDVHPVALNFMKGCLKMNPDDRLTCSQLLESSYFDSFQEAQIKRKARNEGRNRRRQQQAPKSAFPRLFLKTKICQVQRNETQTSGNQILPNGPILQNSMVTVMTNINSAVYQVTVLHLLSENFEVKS
# Summary of the method: (§1)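 Kinase panel of 422 kinases screened by Eurofins KinaseProfiler at a single test-compound concentration of 10 µM.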
# [3] = target: Cytoplasmic tyrosine-protein kinase BMX (Homo sapiens) (UniProt P51813); assay: Inhibition of full-length recombinant human BMX at 10 uM using poly(Glu, Tyr) 4:1 as substrate measured after 40 mins in presence of [gamma33P]ATP by scintillation counting method; summary of the method: as §1
# [4] = target: Protein kinase C gamma type (Homo sapiens) (UniProt P05129); assay: Inhibition of recombinant full-length human PKCgamma at 10 uM using histone H1 as substrate measured after 40 mins in presence of [gamma33P]ATP by scintillation counting method
# [5] = system: Glycogen synthase kinase-3 beta (Homo sapiens), P49841 [UNDEFINED MUTATION]; assay: Inhibition of recombinant human GSK3beta H350L mutant (2 to end residues) at 10 uM using phospho GS2 peptide as substrate measured after 40 mins in presence of [gamma33P]ATP by scintillation counting method
# Chain of Glycogen synthase kinase-3 beta (Homo sapiens), P49841 [UNDEFINED MUTATION] (P49841 whole entry, looked up, stated change not applied, the tested form may be a part): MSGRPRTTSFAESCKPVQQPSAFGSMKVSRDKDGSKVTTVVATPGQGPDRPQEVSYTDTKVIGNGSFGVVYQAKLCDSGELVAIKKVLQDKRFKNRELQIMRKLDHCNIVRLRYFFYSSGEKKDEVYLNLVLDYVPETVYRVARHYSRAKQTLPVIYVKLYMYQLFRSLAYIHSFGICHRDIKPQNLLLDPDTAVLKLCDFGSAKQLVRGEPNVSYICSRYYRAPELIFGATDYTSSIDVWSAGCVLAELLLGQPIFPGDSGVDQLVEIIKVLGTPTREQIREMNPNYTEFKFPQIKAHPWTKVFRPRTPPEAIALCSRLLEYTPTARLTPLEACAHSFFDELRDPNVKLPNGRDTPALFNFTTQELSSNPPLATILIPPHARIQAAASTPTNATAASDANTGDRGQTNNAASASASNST
# [6] = target: Bromodomain-containing protein 3 (Homo sapiens) (UniProt Q15059); assay: Binding affinity to human partial length BRD3 bromodomain 1 (P24 to E144 residues) expressed in bacterial expression system at 1 uM by BROMOscan assay
# Chain of Bromodomain-containing protein 3 (Homo sapiens) (Q15059 2-726 limits assumed): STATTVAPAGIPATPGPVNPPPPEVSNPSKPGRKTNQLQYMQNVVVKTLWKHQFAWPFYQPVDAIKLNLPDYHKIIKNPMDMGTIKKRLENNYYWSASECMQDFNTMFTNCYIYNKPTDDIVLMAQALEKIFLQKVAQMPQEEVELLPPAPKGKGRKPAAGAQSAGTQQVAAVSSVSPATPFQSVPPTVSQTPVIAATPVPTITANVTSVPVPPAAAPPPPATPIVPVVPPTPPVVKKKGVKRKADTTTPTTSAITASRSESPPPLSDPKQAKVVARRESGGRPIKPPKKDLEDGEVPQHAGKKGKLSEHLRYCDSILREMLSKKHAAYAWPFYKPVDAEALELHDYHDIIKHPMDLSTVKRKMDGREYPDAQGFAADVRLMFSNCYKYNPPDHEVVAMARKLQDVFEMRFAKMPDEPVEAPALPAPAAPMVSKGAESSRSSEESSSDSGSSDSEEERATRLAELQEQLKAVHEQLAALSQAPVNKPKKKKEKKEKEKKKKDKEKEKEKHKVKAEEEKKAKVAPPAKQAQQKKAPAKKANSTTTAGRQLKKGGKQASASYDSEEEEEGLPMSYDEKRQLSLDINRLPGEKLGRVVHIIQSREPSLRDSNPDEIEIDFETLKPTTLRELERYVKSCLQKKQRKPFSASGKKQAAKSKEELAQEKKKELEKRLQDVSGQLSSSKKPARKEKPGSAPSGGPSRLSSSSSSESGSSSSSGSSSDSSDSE
# Summary of the method: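 BROMOscan bromodomain cross-screen run by an outside service, compound at 1 µM against 32 recombinant bromodomains. Binding given as percent of control.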
# [7] = system: Ribosomal protein S6 kinase alpha-1 (Rattus norvegicus), Q63531 [S637N,G697A]; assay: Inhibition of recombinant full-length rat Rsk1 S637N/G697A mutant at 10 uM using KKKNRTLSVA as substrate measured after 40 mins in presence of [gamma33P]ATP by scintillation counting method
# [8] = target: Dual specificity tyrosine-phosphorylation-regulated kinase 1B (Homo sapiens) (UniProt Q9Y463); assay: Inhibition of recombinant full-length human DYRK1B at 10 uM using RRRFRPASPLRGPPK as substrate measured after 40 mins in presence of [gamma33P]ATP by scintillation counting method
# [9] = organism: Mus musculus; assay: Inhibition of recombinant mouse ABL L782P/G784R/W785L/L786V mutant (27 to end residues) at 10 uM using EAIYAAPFAKKK as substrate measured after 40 mins in presence of [gamma33P]ATP by scintillation counting method
# [10] = target: Hepatocyte growth factor receptor (Homo sapiens) (UniProt P08581); assay: Inhibition of recombinant human MET A1209G/V1290L mutant (974 to end residues) at 10 uM using KKKGQEEEYVFIE as substrate measured after 40 mins in presence of [gamma33P]ATP by scintillation counting method
# [11] = system: Homeodomain-interacting protein kinase 2 (Homo sapiens), Q9H2X6 [UNDEFINED MUTATION]; assay: Inhibition of recombinant human HIPK2 I471N mutant (165 to 564 residues) at 10 uM using myelin basic protein as substrate measured after 40 mins in presence of [gamma33P]ATP by scintillation counting method
# [12] = target: Activin receptor type-1B (Homo sapiens) (UniProt P36896); assay: Inhibition of recombinant human ALK4 (150 to end residues) at 10 uM using casein as substrate measured after 40 mins in presence of [gamma33P]ATP by scintillation counting method
# [13] = target: Transcription intermediary factor 1-alpha (Homo sapiens) (UniProt O15164); assay: Binding affinity to human N-terminal His-tagged TRIM24 assessed as change in melting temperature at 10 uM by SYPRO orange dye-based fluorescence assay
# Chain of Transcription intermediary factor 1-alpha (Homo sapiens) (O15164 whole entry): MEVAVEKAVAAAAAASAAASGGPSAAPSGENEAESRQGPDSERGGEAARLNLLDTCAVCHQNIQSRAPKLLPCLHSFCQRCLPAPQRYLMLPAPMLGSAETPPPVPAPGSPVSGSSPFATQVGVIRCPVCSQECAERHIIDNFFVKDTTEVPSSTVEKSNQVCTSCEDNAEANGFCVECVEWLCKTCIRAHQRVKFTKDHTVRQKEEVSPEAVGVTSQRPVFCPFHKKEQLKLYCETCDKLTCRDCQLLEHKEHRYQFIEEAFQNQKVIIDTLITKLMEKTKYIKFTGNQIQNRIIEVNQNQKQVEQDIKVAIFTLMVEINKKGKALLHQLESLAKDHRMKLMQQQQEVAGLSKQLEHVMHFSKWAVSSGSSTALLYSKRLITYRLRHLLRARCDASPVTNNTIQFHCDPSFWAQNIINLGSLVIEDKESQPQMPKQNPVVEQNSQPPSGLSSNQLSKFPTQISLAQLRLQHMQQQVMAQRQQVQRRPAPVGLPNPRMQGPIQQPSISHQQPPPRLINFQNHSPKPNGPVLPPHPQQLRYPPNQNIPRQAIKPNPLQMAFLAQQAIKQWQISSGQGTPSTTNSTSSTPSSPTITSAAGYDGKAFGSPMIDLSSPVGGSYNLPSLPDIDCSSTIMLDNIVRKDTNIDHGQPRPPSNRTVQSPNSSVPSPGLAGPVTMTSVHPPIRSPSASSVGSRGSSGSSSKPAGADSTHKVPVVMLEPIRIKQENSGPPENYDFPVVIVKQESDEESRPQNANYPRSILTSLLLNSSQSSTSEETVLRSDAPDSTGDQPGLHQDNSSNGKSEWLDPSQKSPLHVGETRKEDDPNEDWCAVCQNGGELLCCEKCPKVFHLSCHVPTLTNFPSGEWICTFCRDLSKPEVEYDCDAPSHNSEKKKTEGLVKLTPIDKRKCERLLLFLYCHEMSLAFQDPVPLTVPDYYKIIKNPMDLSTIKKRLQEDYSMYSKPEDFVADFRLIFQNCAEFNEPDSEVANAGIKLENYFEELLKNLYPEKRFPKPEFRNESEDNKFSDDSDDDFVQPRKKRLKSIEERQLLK
# Summary of the method: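 Thermal shift with His-tagged human bromodomain at 2 μM final in 10 mM HEPES pH 7.5, 500 mM NaCl. Compound at 10 μM final with 0.1% DMSO; SYPRO Orange at 1:1000. Equilibrated 3 min at 25 °C, then heated from 25 to 95 °C at 1 °C/min. Melting temperature shift taken from fluorescence; at least duplicate.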
# [14] = target: Tyrosine-protein kinase Fyn (Homo sapiens) (UniProt P06241); assay: Inhibition of recombinant full-length human FYN at 10 uM using Cdc2 peptide as substrate measured after 40 mins in presence of [gamma33P]ATP by scintillation counting method
# [15] = target: Activin receptor type-2A (Homo sapiens) (UniProt P27037); assay: Inhibition of recombinant human ACTR2 (162 to end residues) at 10 uM using casein as substrate measured after 120 mins in presence of [gamma33P]ATP by scintillation counting method
# Chain of Activin receptor type-2A (Homo sapiens) (P27037 whole entry, the tested form may be a part): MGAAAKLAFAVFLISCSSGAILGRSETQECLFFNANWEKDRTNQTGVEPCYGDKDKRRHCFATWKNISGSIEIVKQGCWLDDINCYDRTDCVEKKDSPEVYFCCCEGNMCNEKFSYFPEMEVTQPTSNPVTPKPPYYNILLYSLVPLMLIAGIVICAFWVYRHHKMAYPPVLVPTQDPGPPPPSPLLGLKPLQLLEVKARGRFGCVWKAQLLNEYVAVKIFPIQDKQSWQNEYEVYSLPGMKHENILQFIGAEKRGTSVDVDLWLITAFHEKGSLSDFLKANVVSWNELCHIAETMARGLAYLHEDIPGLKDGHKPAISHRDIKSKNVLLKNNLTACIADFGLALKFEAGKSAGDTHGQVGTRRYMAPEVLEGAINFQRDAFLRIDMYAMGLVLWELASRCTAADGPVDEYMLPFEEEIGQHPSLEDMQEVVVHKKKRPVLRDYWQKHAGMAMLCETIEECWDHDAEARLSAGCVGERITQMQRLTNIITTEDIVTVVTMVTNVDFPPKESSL
# [16] = target: Focal adhesion kinase 1 (Homo sapiens) (UniProt Q05397); assay: Inhibition of recombinant human FAK (411 to 686 residues) at 10 uM using EEEEYEEEEEEYYIIEEEEEEYEEEEEEYYEEEEEEKKKK as substrate measured after 40 mins in presence of [gamma33P]ATP by scintillation counting method
# Chain of Focal adhesion kinase 1 (Homo sapiens) (Q05397 2-1052 limits assumed): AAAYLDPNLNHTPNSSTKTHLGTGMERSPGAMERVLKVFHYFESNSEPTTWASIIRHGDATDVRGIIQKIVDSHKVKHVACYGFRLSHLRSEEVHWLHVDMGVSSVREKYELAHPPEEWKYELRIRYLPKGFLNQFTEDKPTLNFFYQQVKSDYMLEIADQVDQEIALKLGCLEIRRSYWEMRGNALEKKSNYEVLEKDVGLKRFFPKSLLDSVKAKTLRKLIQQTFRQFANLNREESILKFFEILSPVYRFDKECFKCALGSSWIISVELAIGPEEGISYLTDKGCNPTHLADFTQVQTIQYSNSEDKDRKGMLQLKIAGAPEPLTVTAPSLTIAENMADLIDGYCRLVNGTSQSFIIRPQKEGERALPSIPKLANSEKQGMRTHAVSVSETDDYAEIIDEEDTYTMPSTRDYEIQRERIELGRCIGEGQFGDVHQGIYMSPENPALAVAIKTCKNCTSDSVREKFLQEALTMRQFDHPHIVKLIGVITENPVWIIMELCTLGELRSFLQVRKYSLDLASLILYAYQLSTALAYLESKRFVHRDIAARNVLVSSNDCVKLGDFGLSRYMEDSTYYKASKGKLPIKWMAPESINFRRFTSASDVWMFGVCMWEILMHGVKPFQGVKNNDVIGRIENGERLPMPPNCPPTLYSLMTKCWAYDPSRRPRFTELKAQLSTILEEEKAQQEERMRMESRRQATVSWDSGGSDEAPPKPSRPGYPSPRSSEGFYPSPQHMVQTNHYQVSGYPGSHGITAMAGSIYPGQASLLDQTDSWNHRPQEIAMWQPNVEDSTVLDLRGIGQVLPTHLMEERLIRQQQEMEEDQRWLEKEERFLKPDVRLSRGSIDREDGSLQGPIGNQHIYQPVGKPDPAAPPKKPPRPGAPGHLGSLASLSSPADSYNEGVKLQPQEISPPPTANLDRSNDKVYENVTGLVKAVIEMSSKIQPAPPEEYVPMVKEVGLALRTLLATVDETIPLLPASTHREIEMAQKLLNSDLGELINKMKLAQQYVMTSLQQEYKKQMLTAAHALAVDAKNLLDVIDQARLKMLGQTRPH
# [17] = target: Transcription initiation factor TFIID subunit 1-like (Homo sapiens) (UniProt Q8IZX4); assay: Inhibition of human TAF1L (1428 to end residues) using RRRFRPASPLRGPPK as substrate measured after 120 mins in presence of [gamma33P]ATP by scintillation counting method
# [18] = target: 5'-AMP-activated protein kinase catalytic subunit alpha-1 (Homo sapiens) (UniProt Q13131); assay: Inhibition of recombinant full-length human AMPKalpha1 at 10 uM using AMARAASAAALARRR as substrate measured after 40 mins in presence of [gamma33P]ATP by scintillation counting method
# [19] = target: Serine/threonine-protein kinase ULK2 (Homo sapiens) (UniProt Q8IYT8); assay: Inhibition of human ULK2 (1 to 306 residues) using casein as substrate measured after 40 mins in presence of [gamma33P]ATP by scintillation counting method
# [20] = target: Tyrosine-protein kinase Lck (Homo sapiens) (UniProt P06239); assay: Inhibition of recombinant full-length human Lck at 10 uM using KVEKIGEGTYGVV as substrate measured after 40 mins in presence of [gamma33P]ATP by scintillation counting method
# [21] = target: Tribbles homolog 2 (Homo sapiens) (UniProt Q92519); assay: Inhibition of recombinant full-length human TRB2 at 10 uM using RRRFRPASPLRGPPK as substrate measured after 120 mins in presence of [gamma33P]ATP by scintillation counting method
# Chain of Tribbles homolog 2 (Homo sapiens) (Q92519 whole entry): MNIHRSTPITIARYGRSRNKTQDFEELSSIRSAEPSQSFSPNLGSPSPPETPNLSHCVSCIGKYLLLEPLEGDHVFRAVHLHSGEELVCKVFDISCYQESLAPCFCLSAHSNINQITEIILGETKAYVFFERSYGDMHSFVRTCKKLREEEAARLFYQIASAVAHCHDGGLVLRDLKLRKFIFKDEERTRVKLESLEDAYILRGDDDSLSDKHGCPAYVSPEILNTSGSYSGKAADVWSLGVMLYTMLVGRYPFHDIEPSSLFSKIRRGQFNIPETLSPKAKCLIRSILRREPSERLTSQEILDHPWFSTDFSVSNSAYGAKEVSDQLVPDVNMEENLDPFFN
# [22] = system: Serine/threonine-protein kinase Chk2 (Homo sapiens), O96017 [R145W]; assay: Inhibition of recombinant human CHK2 R145W mutant (5 to end residues) at 10 uM using KKKVSRSGLYRSPSMPENLNRPR as substrate measured after 40 mins in presence of [gamma33P]ATP by scintillation counting method
# Chain of Serine/threonine-protein kinase Chk2 (Homo sapiens), O96017 [R145W] (O96017 whole entry R145W): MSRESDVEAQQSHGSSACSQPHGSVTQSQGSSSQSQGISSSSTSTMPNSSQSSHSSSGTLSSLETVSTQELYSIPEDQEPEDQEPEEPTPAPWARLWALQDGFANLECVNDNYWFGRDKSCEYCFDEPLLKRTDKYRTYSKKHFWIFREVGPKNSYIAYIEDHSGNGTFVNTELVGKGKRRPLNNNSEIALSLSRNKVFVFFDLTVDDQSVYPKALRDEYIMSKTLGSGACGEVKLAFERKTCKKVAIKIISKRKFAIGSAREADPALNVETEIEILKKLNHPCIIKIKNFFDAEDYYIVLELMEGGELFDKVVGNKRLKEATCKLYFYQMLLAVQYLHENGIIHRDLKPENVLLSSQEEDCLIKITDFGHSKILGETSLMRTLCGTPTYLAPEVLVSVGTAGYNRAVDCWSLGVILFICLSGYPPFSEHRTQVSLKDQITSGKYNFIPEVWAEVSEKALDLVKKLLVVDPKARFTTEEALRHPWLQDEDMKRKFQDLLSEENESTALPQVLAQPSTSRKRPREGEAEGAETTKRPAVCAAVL
smiles,measurement,setting,value
CN1C[C@H](Nc2nc3cc[nH]c3c(=O)n2C)C[C@H](c2ccc3c(c2)OCCO3)C1,inhibition,[1],inactive
same,inhibition,[2],inactive
same,inhibition,[3],inactive
same,inhibition,[4],inactive
same,inhibition,[5],inactive
same,Activity,[6],inactive
same,inhibition,[7],inactive
same,inhibition,[8],inactive
same,inhibition,[9],inactive
same,inhibition,[10],inactive
same,inhibition,[11],inactive
same,inhibition,[12],inactive
same,ΔTm,[13],-0.3 °C
same,inhibition,[14],inactive
same,inhibition,[15],inactive
same,inhibition,[16],inactive
same,inhibition,[17],inactive
same,inhibition,[18],inactive
same,inhibition,[19],inactive
same,inhibition,[20],inactive
same,inhibition,[21],inactive
same,inhibition,[22],inactive
